The source made the active and inactive calls. The calls are words filed in the database; no cut-off is given here.
Experiments:
[1] = target: T1, NAD-dependent protein deacetylase sirtuin-1 (Homo sapiens) (UniProt Q96EB6); experiment: Inhibition of His6-tagged SIRT1 (unknown origin) expressed in Escherichia coli BL21 (DE3) at 1 uM using Fluor-de-Lys-Ac-Gly-Gly-Lys(ac)-AMC peptide as substrate incubated for 5 mins by fluorescence assay
T1 sequence (whole entry): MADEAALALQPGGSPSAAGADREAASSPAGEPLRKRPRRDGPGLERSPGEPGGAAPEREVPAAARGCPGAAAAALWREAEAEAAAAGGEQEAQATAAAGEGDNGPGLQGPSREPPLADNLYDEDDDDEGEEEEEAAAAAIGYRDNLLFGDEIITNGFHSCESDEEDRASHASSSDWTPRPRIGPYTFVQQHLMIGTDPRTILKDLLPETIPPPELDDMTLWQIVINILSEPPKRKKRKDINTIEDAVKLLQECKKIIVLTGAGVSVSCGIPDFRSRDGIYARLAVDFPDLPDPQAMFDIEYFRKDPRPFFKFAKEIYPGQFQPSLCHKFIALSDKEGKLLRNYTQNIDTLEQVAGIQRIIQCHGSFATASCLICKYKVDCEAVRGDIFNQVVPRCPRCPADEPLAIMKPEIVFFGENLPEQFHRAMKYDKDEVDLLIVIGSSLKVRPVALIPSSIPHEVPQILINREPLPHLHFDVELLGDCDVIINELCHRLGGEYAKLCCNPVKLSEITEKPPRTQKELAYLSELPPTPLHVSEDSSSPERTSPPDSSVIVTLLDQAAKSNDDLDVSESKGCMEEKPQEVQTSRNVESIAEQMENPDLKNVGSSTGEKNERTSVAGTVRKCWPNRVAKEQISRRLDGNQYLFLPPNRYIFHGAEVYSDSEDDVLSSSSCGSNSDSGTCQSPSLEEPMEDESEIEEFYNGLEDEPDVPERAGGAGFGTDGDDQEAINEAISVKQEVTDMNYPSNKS
In short: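 Conditions as the FLucK529ac deacetylase assay (100 nM SirT1, sirtuin buffer 2) but with 10 µM Ac-Gly-Gly-Lys(ac)-AMC substrate and inhibitors at 1 µM. Stopped with equal volume 2× trypsin (0.1 mg/mL); released coumarin read after 5 min RT, ex 355/em 460 nm.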

[2] = target: T1, NAD-dependent protein deacetylase sirtuin-1 (Homo sapiens); experiment: Inhibition of His6-tagged SIRT1 (unknown origin) expressed in Escherichia coli BL21 (DE3) deacetylation activity incubated for 30 mins in presence of NAD+; settings: dose 0.04-10 µM
[3] = target: T1, NAD-dependent protein deacetylase sirtuin-1 (Homo sapiens); experiment: Binding affinity to His6-tagged SIRT1 (unknown origin) expressed in Escherichia coli BL21 (DE3) assessed as increase in thermal stability at 0.1 mM and 41.5 degreeC using H3K18Ac peptide as substrate incubated for 10 mins in presence of NAD+ by SYPRO orange thermal shift assay
[4] = target: T1, NAD-dependent protein deacetylase sirtuin-1 (Homo sapiens); experiment: Binding affinity to His6-tagged SIRT1 (unknown origin) expressed in Escherichia coli BL21 (DE3) assessed as thermal stability at 90 uM using H3K18Ac as substrate incubated for 20 mins in presence of NAD+ by GloMelt thermal shift assay
In short: (§1)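 SirT1 or SirT3 at 8 µM with 1 mM NAD⁺ and 0.25 mM H3K18ac; SirT2 at 16 µM with 1 mM NAD⁺ and 0.5 mM H4K16ac. Compound 90 µM, 20 min RT before dye addition and melting; ΔTm from melting curves.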

[5] = target: T2, NAD-dependent protein deacetylase sirtuin-2 (Homo sapiens) (UniProt Q8IXJ6); experiment: Binding affinity to His6-tagged/TEV fused SIRT2 (unknown origin) expressed in Escherichia coli BL21 (DE3) assessed as thermal stability at 90 uM using H4K16Ac as substrate incubated for 20 mins in presence of NAD+ by GloMelt thermal shift assay; in short: as §1
T2 sequence (whole entry): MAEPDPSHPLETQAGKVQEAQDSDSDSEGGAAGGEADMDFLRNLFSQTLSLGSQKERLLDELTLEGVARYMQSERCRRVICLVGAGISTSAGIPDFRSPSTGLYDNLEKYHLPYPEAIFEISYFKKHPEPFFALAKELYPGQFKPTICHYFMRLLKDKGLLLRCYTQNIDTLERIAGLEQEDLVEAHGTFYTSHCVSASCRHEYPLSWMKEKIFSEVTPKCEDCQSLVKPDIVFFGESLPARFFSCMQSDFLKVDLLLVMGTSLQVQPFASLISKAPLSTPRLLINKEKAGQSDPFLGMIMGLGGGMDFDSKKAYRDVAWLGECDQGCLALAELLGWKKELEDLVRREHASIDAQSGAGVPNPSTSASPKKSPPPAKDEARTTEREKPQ

[6] = target: T3, NAD-dependent protein deacetylase sirtuin-3, mitochondrial (Homo sapiens) (UniProt Q9NTG7); experiment: Binding affinity to His6-tagged/TEV fused SIRT3 (unknown origin) expressed in Escherichia coli BL21 (DE3) assessed as thermal stability at 90 uM using H3K18Ac as substrate incubated for 20 mins in presence of NAD+ by GloMelt thermal shift assay; in short: as §1
T3 sequence (whole entry): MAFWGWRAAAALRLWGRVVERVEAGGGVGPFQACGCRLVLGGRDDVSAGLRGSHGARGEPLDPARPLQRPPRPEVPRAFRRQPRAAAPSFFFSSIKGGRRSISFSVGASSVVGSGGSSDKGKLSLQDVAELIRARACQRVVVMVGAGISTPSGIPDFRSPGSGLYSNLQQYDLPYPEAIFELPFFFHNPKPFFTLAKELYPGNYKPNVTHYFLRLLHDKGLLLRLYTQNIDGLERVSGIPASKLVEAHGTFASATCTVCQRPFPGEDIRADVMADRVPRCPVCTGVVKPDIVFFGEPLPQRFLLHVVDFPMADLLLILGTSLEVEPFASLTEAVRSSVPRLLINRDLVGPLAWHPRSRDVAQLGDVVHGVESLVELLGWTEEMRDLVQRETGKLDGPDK

NC(=O)C1CN(Cc2ccc3nonc3c2)c2ccccc2O1 (stereo unspecified)
inhibition [1]: inactive | inhibition [2]: Dose-Dependent Effect | Activity [3]: Active | Activity [4]: Active | Activity [5]: inactive | Activity [6]: inactive

NC(=O)C1CCCc2c1[nH]c1ccc(Cl)cc21 (stereo unspecified)
inhibition [2]: Dose-Dependent Effect | Activity [3]: Active

N#Cc1ccccc1CN1CC(C(N)=O)Oc2ccccc21 (stereo in doubt; 4.27)
Activity [4]: Active | Activity [5]: inactive | Activity [6]: inactive

Source: ChEMBL document CHEMBL4834428
